From PubChem
An excerpt weighted towards active compounds, which were near 2.2% of everything screened.
rRNA inh HTS: selective bacterial rRNA inhibition in E. coli; GFP signal change (wild-type ribosome), % (concentration not given with the values); AID 720706; actives 1.6% (n = 350,000); E. coli WT GFP vs humanized-ribosome RFP mutants, fluorescence, 24 h; hits give low values; DMSO median 0, no signal -100;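 active means significant combined selectivity score with lowered wild-type GFP, culture density cut under 30%, mutant RFP and density less affected; inactive means any of these conditions unmet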
Cneo AK release: causes C. neoformans cell lysis | actives 0.2% (n = 360,000) | lysis activity, % at 15 µM | adenylate kinase release luminescence, 4 h; normalised: neutral wells 0, clomiphene wells 100 | AID 651654;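 active means mean lysis activity across replicates of at least 80%, whatever share of replicates individually reach that level; inactive means mean lysis activity below 80%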
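read-out = cell lysis signal | test system = log-phase Cryptococcus neoformans yeast cells | input = cells at 5 × 10^6 per mL | medium = fresh YPD growth medium | signal = luminescent adenylate kinase detection reagent | timing = 4 h at 37 °C static, read 1 h later | dosing = single dose | controls = Clomiphene as positive lysis control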
Mot1-301 SUMO: inhibitors of SUMOylation pathway: yeast Mot1-301 growth rescue; S. cerevisiae Mot1-301 growth rescue, ATP luminescence, 38.5C; percent above DMSO median, 100 means doubled; actives 1% (n = 320,000); growth rescue, % at 18.8 µM;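 active means every valid replicate shows activation above 250% relative to neutral control wells; inactive means the rest, any valid replicate at or below 250%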;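 further: OY570 slx delta 5 strain wells were the positive control but not used for scaling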
Yeast superoxide: lowers age-related superoxide in aged yeast cells | superoxide response (% of plate mean), % at 10 µM | actives 0.18% (n = 330,000) | S. cerevisiae aged cells, superoxide DHE fluorescence; hits give low values;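 active means superoxide response under a set limit, about three screen SD below normal, cut at about 65% in these data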;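 further: yeast aged for seven days with compound at 30 °C before DHE staining; 100% = average MFI of all compound-treated wells on the plate with controls excluded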
PglD inh: blocks C. jejuni PglD acetyltransferase activity | actives 0.098% (n = 360,000) | inhibition, % at 12.5 µM | purified PglD enzyme, DTNB colorimetric CoA detection; in the data active means inhibition above about 16%, passing the limit was not always enough
* marks the source's active call; other numbers are inactive results; / = no result given.

SMILES	rRNA inh HTS	Cneo AK release	Mot1-301 SUMO	Yeast superoxide	PglD inh
CC(C)C(NC(=O)C1CCCCC1)C(=O)NCc1ccccn1 (stereo not given)	/	1	16	109	-6
CCC(C)(C)c1ccc(OCCCC[n+]2cccc(C)c2C)c(C(C)(C)CC)c1	/	1	173	65*	1
O=C(NCC[C@@H]1CC[C@@H](NS(=O)(=O)c2ccc(F)cc2)[C@H](CO)O1)Nc1ccc(F)cc1	-7	-1	/	/	3
O=C(NC1(C(F)(F)F)NC(=O)N(c2ccccc2F)C1=O)c1ccncc1 (stereo not given)	6	2	-3	93	7
COc1ccc(C(=O)Nc2cccc3nc(C)ccc23)cc1OC	-1	4	549*	90	6
O=C(N/N=C/c1ccccn1)c1ccc(NC(=O)c2ccc(F)cc2)cc1	-10	0	-20	110	-3
COC(=O)c1sc(-c2ccc(Cl)cc2)cc1NC(=O)CSCC(=O)O	-42*	4	330	109	-3
COc1ccc(NC(=O)Nc2c(O)ccc3ccccc23)cc1	-26*	/	7	105	/
COc1ccc(S(=O)(=O)Nc2ccc3c(c2)C(=O)N([C@@H](C)CO)C[C@H](C)[C@H](CN(C)C(=O)c2ccccc2)OCCCC[C@@H](C)O3)cc1	1	-2	/	/	1
CCOc1ccc2nc(SCC(=O)Nc3ccc4c(c3)OCCO4)[nH]c2c1	/	-2	69	97	-5
CCOC(=O)CC(=O)CSc1nc2c(sc(=S)n2-c2ccc(OCC)cc2)c(=O)[nH]1	-28*	-12	4	107	-4
O=C(COC(=O)c1ccc(-c2ccc([N+](=O)[O-])cc2)o1)NC(=O)NC1CCCCC1	-33*	3	8	87	1
COc1ccc(-c2cc(-c3ccccc3O)[nH]n2)cc1OC	/	-14	26	108	-2
C/C(=N\Nc1ccc(Cl)cc1)c1c(O)cc(C)oc1=O	-16	/	332*	103	/
CCCC(=O)Nc1ccc2c(c1)OC[C@@H](C)N(C(=O)Cc1ccccn1)C[C@@H](C)[C@H](OC)CN(C)C2=O	3	-8	/	/	-4
Cc1onc(-c2ccccc2)c1C(=O)NC(=S)NNC(=O)c1cc(-c2ccc(F)cc2)n[nH]1	-33*	5	-14	103	-2
C[C@H]1CN(C)C(=O)Cc2cc(N)ccc2O[C@@H]1CN(C)C(=O)OC(C)(C)C	0	/	/	/	/
C[C@H](CO)N1C[C@H](C)[C@@H](CN(C)C(=O)C2CCCCC2)Oc2ncc(-c3cccnc3)cc2C1=O	2	/	/	/	/
CN1CCC(NC(=O)c2cc(-c3cccc(Br)c3)nc3ccccc23)CC1	-23*	11	-14	92	1
CN(C)CCCN(C(=O)c1ccc(C(=O)c2ccccc2)cc1)c1nc2c(F)cccc2s1	-37	12	-26	85	1
COc1cc2cc(C(=O)N3CCN(Cc4ccc5c(c4)OCO5)CC3)[nH]c2cc1OC	-4	-6	-14	86	0
COc1ncccc1C(=O)NC1CCCc2c1cnn2-c1ccc(C)c(C)c1 (stereo not given)	-16	2	-20	120	-1
O=C(COC(=O)c1cccc(O)c1)Nc1ccc(OC(F)F)cc1	-25*	/	13	101	/
O=C(c1c[nH]c2ccccc12)C(Cl)c1ccccc1 (stereo not given)	-24*	-3	-16	84	-1
CCCOc1ccc(C(=O)NNC(=S)NC(=O)c2ccco2)cc1	-48*	/	-10	218	/
SMILES	rRNA inh HTS	Cneo AK release	Mot1-301 SUMO	Yeast superoxide	PglD inh
O=C1OC(NCc2cccnc2)(c2ccc(Cl)cc2)c2ccccc21 (stereo not given)	-35*	/	5	94	/
COc1cccc(S(=O)(=O)Nc2ccc3c(c2)OC[C@H](C)NC[C@@H](C)[C@H](OC)CN(C)C3=O)c1	1	87*	/	/	1
COc1ccccc1NC(=O)c1c(C)nn(-c2ccccc2)c1Cl	-36*	0	4	103	-2
O=C(NCCCN1CCCC1=O)c1ccccc1OCc1ccc(Cl)cc1Cl	-31*	1	1	91	0
CCCC(=O)N1CCC2(CC1)CN(C(=O)CN1CCOCC1)[C@@H](CO)c1c2c2ccc(OC)cc2n1C	-1	/	/	/	/
Fc1cccc(-c2cc3nc4c(c(N5CCC6(CC5)OCCO6)n3n2)CCCC4)c1	/	/	/	100	/
Cc1csc(=O)n1CC(=O)Nc1nc2ccccc2s1	2	0	321*	110	-2
CSCCC(NC(=O)c1ccccc1)C(=O)N1CCN(C(=O)c2ccccc2)CC1 (stereo not given)	6	-1	-15	97	2
O=C(C1CCN(S(=O)(=O)Cc2ccccc2)CC1)N1CCN(c2ncccn2)CC1	/	0	9	105	0
COc1ccc2c3c([nH]c2c1)[C@@H](CO)N(C(=O)CN(C)C)CC31CN(CC2CCOCC2)C1	6	/	/	/	/
O=C(N/N=C/c1ccc(Cl)cc1Cl)c1ccc2nc[nH]c2c1	-18*	0	-6	101	10
O=C(CCCc1c[nH]c2ccccc12)Nc1ccc(S(=O)(=O)Nc2ncccn2)cc1	-4	-2	759*	98	0
O=C(Nc1cccc([N+](=O)[O-])c1)Nc1cccc([N+](=O)[O-])c1	-18*	/	89	88	/
Cc1ccc(S(=O)(=O)NN2C(=O)/C(=C/c3cccs3)SC2=S)cc1	-34*	-4	324	100	-10
N#C[C@H]1[C@@H](c2ccccc2)[C@H](CO)N1S(=O)(=O)Cc1ccccc1	-2	-5	/	/	0
CCn1c(SCC(=O)N2CCc3ccccc32)nc2c(c1=O)SC(C)C2 (stereo not given)	/	1	343*	96	0
CCN(C(=O)COC(=O)c1cc(-c2cccs2)nc2ccccc12)C1CCS(=O)(=O)C1 (stereo not given)	-23*	/	4	119	/
C[C@@H]1CN([C@H](C)CO)C(=O)c2cc(NC(=O)NC3CCCCC3)ccc2O[C@@H](C)CCCCO[C@@H]1CN(C)Cc1ccc(C(=O)O)cc1	0	2	/	/	0
CCOC(=O)[C@]12CCCC=C1N(Cc1ccccc1)C(=O)[C@H](CC(=O)NCc1ccc(OC)c(OC)c1)C2	-3	/	/	/	/
C[C@H]1CN([C@@H](C)CO)C(=O)c2cccc(NC(=O)c3nc4ccccc4s3)c2O[C@@H]1CN(C)C(=O)Nc1ccc2c(c1)OCO2	0	-2	/	/	12
CC1(C(=O)NCCc2c[nH]c3ccccc23)CCN1CC1CCCCC1 (stereo not given)	-23*	-1	/	/	-2
C[C@H](CO)N1C[C@H](C)[C@@H](CN(C)C(=O)NC2CCCCC2)Oc2c(NC(=O)Cn3cnnn3)cccc2C1=O	5	/	/	/	/
COc1ccc(S(=O)(=O)N(C)C[C@H]2OCCCC[C@@H](C)Oc3ccc(NC(=O)Nc4ccc5c(c4)OCO5)cc3C(=O)N([C@@H](C)CO)C[C@H]2C)cc1	-2	1	/	/	1
CNC(=S)N/N=C/c1c(C)nn(-c2ccccc2)c1Cl	/	/	15	104	/
CCc1nc(Nc2ccccc2)c2nnn(Cc3ccccc3)c2n1	-30*	-2	2	105	4
